# Measurements of several laboratories.
# Lines come from different studies, so protocols differ.
# Target: Serine/threonine-protein kinase 32C (STK32C, Homo sapiens, UniProt Q86UX6)
Compound,assay,setting,quantity,value
O=C(Nc1cnn(-c2csc(C(=O)NC3COC3)c2)c1)Nc1ccccc1Cl,"enzyme activity, inhibitor",5 µM,remaining activity,113%
Nc1ncnc2occ(-c3ccc(NC(=O)Nc4cc(C(F)(F)F)ccc4F)cc3)c12,cell-free assay,20 µM,remaining signal,91%
O=C(CSc1nc2nccnc2c(=O)n1CCc1ccccc1)Nc1nccs1,"enzyme activity, inhibitor",10 µM,inhibition,-9%
CN1CC(Oc2cnc(C#N)cc2-c2ccn3nc(NC(=O)C4CC4)cc3c2)C1,"enzyme activity, inhibitor",1 µM,inhibition,-5%
CC(C)(O)[C@H]1CC[C@H](Nc2ccc3ncc(-c4cccc(C(F)(F)F)c4)n3n2)CC1,"enzyme activity, inhibitor",1 µM,remaining activity,83.2%
Cc1nc(C2CCN(C(=O)c3ccc(OC(F)(F)F)cc3N)CC2)c2ncc(N3CCN(C)CC3)cc2n1,"cell-free assay, competition with immobilised ligand",1 µM,remaining binding,100%
Cc1ccc(C(=O)Nc2ccc(CN3CCN(C)CC3)c(C(F)(F)F)c2)cc1C#Cc1cnc2cccnn12,enzyme activity,23.5 nM,remaining activity,100%
CS(=O)(=O)Nc1cccc(-c2csc(NC(=O)CSc3nc4nccnc4c(=O)n3CCc3ccccc3)n2)c1,"enzyme activity, inhibitor",10 µM,inhibition,-5%
COc1cc(Cl)c(C(=O)N[C@@H](CN[C@H]2CC[C@@H](N)CC2)Cc2ccc(C#N)cc2)cc1-c1ccc(CN[C@H](C)c2ccc(C)cc2)o1,"enzyme activity, inhibitor",1 µM,remaining activity,95%
COc1cccc2c(NCc3ccccc3)nc(-n3c(N)nc4ccccc43)nc12,"target engagement in cells, inhibitor, chemoproteomics",20 mM,inhibition,13.6%
O=C(Nc1cnn(-c2csc(C(=O)NC3COC3)c2)c1)Nc1c(F)cccc1Cl,"enzyme activity, inhibitor",5 µM,remaining activity,90.7%
CN(C)C(=O)Cn1cc(-c2nc(C3(c4ccc(-c5cnc(N)nc5)cc4)CC3)no2)cn1,"cell-free assay, competition with immobilised ligand",1 µM,remaining binding,100%
CCCCNc1ncc2c(-c3ccc(F)cc3)nn(C[C@H]3CC[C@H](N)CC3)c2n1,"target engagement in cells, inhibitor, chemoproteomics",20 mM,inhibition,55%
